According to PMC5412920 (Journal of Clinical Pharmacology, 2016):
Where two headings read alike, the source gives them in different places. Marks after values point to notes of the source that are not given here.

Key:
[1] = test system: plasma proteins; test: Unbound fraction in plasma; assay type: in vitro ADME, human; settings: healthy subjects; for fu,av: 50 mg, median (min-max)
Outline: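 Unbound fraction was measured in human plasma by ultrafiltration after a single oral dose. Ultrafiltrate was analysed by LC-MS/MS in MRM mode with carbon-13 internal standards. Within each subject, the mean percentage unbound from 3 results was applied to all of that subject's samples to give the average fraction unbound (fu,av).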

[2] = assay type: in vivo, human; settings: for t1/2: arithmetic mean (SD); for AUC, geometric least-squares mean / Cmax, geometric least-squares mean: fixed-effect ANOVA; for Cmax / MRAUC (metabolite-to-parent AUC ratio) / MRCmax (metabolite-to-parent Cmax ratio) / AUCu / Cmax,u: geometric mean (gCV%); for tmax: median (min-max); for AUCu / Cmax,u: unbound
[3] = Hepatic impairment study: excretion in urine; assay type: in vivo, human
Outline: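 Urine from hepatic-impairment and healthy subjects was collected at −12 to 0 h predose, then 0–6, 6–12, 12–24, 24–36 and 36–48 h, and every 24 h to 120 h after a single oral dose. Dosing followed an overnight fast, with fasting until 4 h postdose. Analytes were measured by LC-MS/MS (positive electrospray, MRM) against carbon-13 internal standards.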

[4] = assay type: in vivo, human; settings: for t1/2: arithmetic mean (SD); for tmax: median (min-max)
[5] = NCT02093728 and NCT02046850; cited from earlier work
[6] = Renal impairment study: excretion in urine and blood dialysate; assay type: in vivo, human
Outline: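 Subjects were ESRD patients on haemodialysis or healthy subjects with creatinine clearance >80 mL/min, each given 50 mg orally while fasted. ESRD patients were dosed once after dialysis and, after a washout of ≥7 days, once 1 h before dialysis. Urine was collected predose and in intervals to 72 h. Dialysate spot samples were taken every 30 min, and parameters were derived by the area under the excretion rate curve method. Analysis was by LC-MS/MS.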

[7] = ESRD, treatment period 1 (50 mg after dialysis)
[8] = ESRD, treatment period 2 (50 mg 1 h before dialysis)
[9] = severe hepatic impairment, 20 mg
[10] = healthy subjects, 50 mg, geometric mean (gCV%)
[11] = mild hepatic impairment, 50 mg, geometric mean (gCV%)
[12] = moderate hepatic impairment, 50 mg (N = 6) or 25 mg (N = 2), geometric mean (gCV%)
[13] = moderate hepatic impairment, 50 mg dose only
[14] = moderate hepatic impairment, 50 or 25 mg

O=C(NOCCO)c1cc2nc[nH]c2c(F)c1Nc1ccc(Br)cc1Cl [N‐desmethyl selumetinib]
median unbound fraction ([1]; in both studies): ~0.6% | fu,av ([1]; hepatic impairment study): 0.61 (0.54‐0.70) ^j % | fu,av ([1]; renal impairment study): 0.688 (0.659‐0.712) ^e % | Cmax, ESRD/Healthy Ratio (90%CI) ([2]; ESRD treatment period 1 vs healthy): 84.48 (61.60, 115.86) % | AUC, ESRD/Healthy Ratio (90%CI) ([2]; ESRD treatment period 1 vs healthy, 50 mg): 91.95 (67.73, 124.83) % | AUC lower when dosed before vs after dialysis ([2]; ESRD, 50 mg): 10% | Cmax lower when dosed before vs after dialysis ([2]; ESRD, 50 mg): 15% | t1/2 [2, 7]: 6.28 (2.87) ^d h | AUC, geometric least-squares mean [2, 7]: 171.0 ng·h/mL | Cmax [2, 7]: 45.1 (40.4) ng/mL | tmax [2, 7]: 1.25 (0.50‐3.00) h | Cmax, geometric least-squares mean ([2]; ESRD, treatment period 1): 45.15 ng/mL | MRAUC (metabolite-to-parent AUC ratio) ([2]; ESRD, treatment period 1): 0.0864 (45.9) ^d | MRCmax (metabolite-to-parent Cmax ratio) ([2]; ESRD, treatment period 1): 0.0623 (42.8) | t1/2 [2, 8]: 5.79 (2.52) ^d h | Cmax [2, 8]: 38.5 (57.7) ng/mL | tmax [2, 8]: 1.50 (1.00‐2.00) h | MRAUC (metabolite-to-parent AUC ratio) ([2]; ESRD, treatment period 2): 0.0930 (48.6) ^d | MRCmax (metabolite-to-parent Cmax ratio) ([2]; ESRD, treatment period 2): 0.0759 (35.9) | t1/2 ([2]; healthy subjects, 50 mg): 5.41 (1.40) h | AUC, geometric least-squares mean ([2]; healthy subjects, 50 mg): 185.9 ng·h/mL | Cmax ([2]; healthy subjects, 50 mg): 53.4 (52.1) ng/mL | tmax ([2]; healthy subjects, 50 mg): 1.50 (1.00‐3.00) h | Cmax, geometric least-squares mean ([2]; healthy subjects): 53.45 ng/mL | MRAUC (metabolite-to-parent AUC ratio) ([2]; healthy subjects): 0.0710 (38.4) | MRCmax (metabolite-to-parent Cmax ratio) ([2]; healthy subjects): 0.0619 (32.9) | AUCu [2, 7]: 2.10 (19.2) ^e ng·h/mL | Cmax,u [2, 7]: 0.561 (14.8) ^e ng/mL | AUCu ([2]; healthy subjects, 50 mg): 1.72 (14.4) ^e ng·h/mL | Cmax,u ([2]; healthy subjects, 50 mg): 0.619 (8.5) ^e ng/mL | dose excreted in urine ([3]; healthy subjects, 50 mg): 0.78% | dose excreted in urine ([3]; mild hepatic impairment, 50 mg): 0.64% | dose excreted in urine ([3]; moderate hepatic impairment): 0.20% | dose excreted in urine [3, 9]: 0.09% | AUC(0–t)/dose, geometric least-squares mean ([4]; healthy subjects, 50 mg): 4.841 ng·h/mL/mg | Cmax/dose, geometric least-squares mean ([4]; healthy subjects, 50 mg): 1.809 ng/mL/mg | t1/2 ([4]; healthy subjects, 50 mg): 9.24 (3.33) h | AUC(0–t)/dose [4, 10]: 4.84 (43.4) ng·h/mL/mg | Cmax/dose [4, 10]: 1.81 (57.0) ng/mL/mg | tmax ([4]; healthy subjects, 50 mg): 1.00 (1.00‐2.00) h | AUC(0-t)/dose lower than in healthy subjects ([4]; mild hepatic impairment): 49% | Cmax/dose lower than in healthy subjects ([4]; mild hepatic impairment): 56% | AUC(0–t)/dose, geometric least-squares mean ([4]; mild hepatic impairment, 50 mg): 2.445 ng·h/mL/mg | Cmax/dose, geometric least-squares mean ([4]; mild hepatic impairment, 50 mg): 0.8041 ng/mL/mg | t1/2 ([4]; mild hepatic impairment, 50 mg): 5.18 (1.51) ^f h | AUC(0–t)/dose [4, 11]: 2.45 (41.1) ng·h/mL/mg | Cmax/dose [4, 11]: 0.804 (57.7) ng/mL/mg | tmax ([4]; mild hepatic impairment, 50 mg): 1.50 (1.00‐4.00) h | AUC(0–t)/dose, Hepatic impairment/healthy ratio (90%CI) ([4]; mild vs healthy): 50.51 (28.28, 90.19) % | Cmax/dose, Hepatic impairment/healthy ratio (90%CI) ([4]; mild vs healthy): 44.44 (25.70, 76.85) % | AUC(0-t)/dose lower than in healthy subjects ([4]; moderate hepatic impairment): 62% | Cmax/dose lower than in healthy subjects ([4]; moderate hepatic impairment): 70% | AUC(0–t)/dose [4, 12]: 1.83 (129.6) ng·h/mL/mg | Cmax/dose [4, 12]: 0.548 (102.8) ng/mL/mg | t1/2 [4, 13]: 7.72 (2.92) ^i h | tmax [4, 13]: 1.25 (1.00‐1.50) ^f h | AUC(0–t)/dose, geometric least-squares mean [4, 14]: 1.826 ng·h/mL/mg | Cmax/dose, geometric least-squares mean [4, 14]: 0.5485 ng/mL/mg | AUC(0–t)/dose, Hepatic impairment/healthy ratio (90%CI) ([4]; moderate vs healthy): 37.72 (21.12, 67.37) % | Cmax/dose, Hepatic impairment/healthy ratio (90%CI) ([4]; moderate vs healthy): 30.31 (17.53, 52.42) % | MRCmax (metabolite-to-parent Cmax ratio) ([4]; severe hepatic impairment, 20 mg (N = 3), geometric mean (gCV%)): 0.00778 (29.2) ^h | Cmax/dose ([4]; severe hepatic impairment, 20 mg, geometric mean (gCV%)): 0.173 (44.3) ng/mL/mg | tmax [4, 9]: 2.00 (1.50‐2.00) ^h | AUC and Cmax as percentage of the parent compound [5]: ~7% | dose excreted in dialysate ([6]; ESRD, dosed 1 h before dialysis): 0.089% | fraction excreted in urine ([6]; healthy subjects, 50 mg): 0.73%
